ChEMBL document CHEMBL2384952, “Synthesis, antifungal and cytotoxic activities of 2-aryl-3-((piperidin-1-yl)ethyl)thiazolidinones” (Eur J Med Chem, 2013)
In brackets after ≈: the same amount, converted by molar mass.

Key:
Papiliotrema laurentii = assay: Antifungal activity against Cryptococcus laurentii after 48 hrs by CLSI M27A3 broth microdilution method; assay type: functional
Procedure, shortened: (§1)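 Yeasts were kept on Sabouraud dextrose agar and subcultured at 35 °C for at least 2 days. They were suspended in saline to McFarland 0.5 and diluted in RPMI. Ten successive dilutions were made from a 1.6 mg/mL DMSO stock per CLSI broth microdilution, then incubated at 37 °C for 48 h. Growth was read visually against a growth-control well, and MIC is the lowest concentration inhibiting growth.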

Trichosporon asahii = assay: Antifungal activity against Trichosporon asahii after 48 hrs by CLSI M27A3 broth microdilution method; assay type: functional; procedure, shortened: as §1
[1] = test system: Meyerozyma guilliermondii; assay: Antifungal activity against Candida guilliermondii after 48 hrs by CLSI M27A3 broth microdilution method; assay type: functional; procedure, shortened: as §1
Vero [2] = assay: Cytotoxicity against African green monkey Vero cells at 3150 ug/mL by neutral red dye uptake assay relative to control; assay type: cell-based; settings: chlorocebus sabaeus
Procedure, shortened: (§2)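 Vero cells (over 99% viable by trypan blue exclusion) were exposed to serial compound dilutions in E-MEM, with fresh E-MEM as negative control, for 72 h at 37 °C, 5% CO2. Cells were then given 3.3 mg/L neutral red for 2 h, and the dye was extracted with 50% ethanol/1% acetic acid. A540 was read, and viability was calculated as treated/control absorbance × 100.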

Vero [3] = assay: Cytotoxicity against African green monkey Vero cells at 98 ug/mL by neutral red dye uptake assay relative to control; assay type: cell-based; settings: chlorocebus sabaeus; procedure, shortened: as §2
Vero [4] = assay: Cytotoxicity against African green monkey Vero cells at 12.3 ug/mL by neutral red dye uptake assay relative to control; assay type: cell-based; settings: chlorocebus sabaeus; procedure, shortened: as §2
Rhodotorula = assay: Antifungal activity against Rhodotorula species after 48 hrs by CLSI M27A3 broth microdilution method; assay type: functional; procedure, shortened: as §1
Vero [5] = assay: Cytotoxicity against African green monkey Vero cells at 1575 ug/mL by neutral red dye uptake assay relative to control; assay type: cell-based; settings: chlorocebus sabaeus; procedure, shortened: as §2
Vero [6] = assay: Cytotoxicity against African green monkey Vero cells at 787 ug/mL by neutral red dye uptake assay relative to control; assay type: cell-based; settings: chlorocebus sabaeus; procedure, shortened: as §2
Candida parapsilosis = assay: Antifungal activity against Candida parapsilosis after 48 hrs by CLSI M27A3 broth microdilution method; assay type: functional; settings: Lodderomyces parapsilosis; procedure, shortened: as §1
Vero [7] = assay: Cytotoxicity against African green monkey Vero cells at 394 ug/mL by neutral red dye uptake assay relative to control; assay type: cell-based; settings: chlorocebus sabaeus; procedure, shortened: as §2
Vero [8] = assay: Cytotoxicity against African green monkey Vero cells at 197 ug/mL by neutral red dye uptake assay relative to control; assay type: cell-based; settings: chlorocebus sabaeus; procedure, shortened: as §2
Vero [9] = assay: Cytotoxicity against African green monkey Vero cells at 25 ug/mL by neutral red dye uptake assay relative to control; assay type: cell-based; settings: chlorocebus sabaeus; procedure, shortened: as §2
Vero [10] = assay: Cytotoxicity against African green monkey Vero cells at 49 ug/mL by neutral red dye uptake assay relative to control; assay type: cell-based; settings: chlorocebus sabaeus; procedure, shortened: as §2
Candida albicans = assay: Antifungal activity against Candida albicans after 48 hrs by CLSI M27A3 broth microdilution method; assay type: functional; procedure, shortened: as §1
Geotrichum = assay: Antifungal activity against Geotrichum species after 48 hrs by CLSI M27A3 broth microdilution method; assay type: functional; procedure, shortened: as §1

| SMILES | MFC (Papiliotrema laurentii) | MIC (Papiliotrema laurentii) | MFC (Trichosporon asahii) | MIC (Trichosporon asahii) | MFC [1] | MIC [1] | Cell viability (Vero [2]) | Cell viability (Vero [3]) | Cell viability (Vero [4]) | MFC (Rhodotorula) | MIC (Rhodotorula) | Cell viability (Vero [5]) | Cell viability (Vero [6]) | MFC (Candida parapsilosis) | MIC (Candida parapsilosis) | Cell viability (Vero [7]) | MFC (Candida albicans) | MIC (Candida albicans) | MFC (Geotrichum) | MIC (Geotrichum) | further results |
| --- | --- | --- | --- | --- | --- | --- | --- | --- | --- | --- | --- | --- | --- | --- | --- | --- | --- | --- | --- | --- | --- |
| O=C1CSC(c2ccc([N+](=O)[O-])cc2)N1CCN1CCCCC1 (stereo not drawn) | 100 µg/mL (≈ 298 µM) | 100 µg/mL (≈ 298 µM) | 100 µg/mL (≈ 298 µM) | 100 µg/mL (≈ 298 µM) | 100 µg/mL (≈ 298 µM) | 100 µg/mL (≈ 298 µM) | 10% | 87% | 100% | 30 µg/mL (≈ 89.4 µM) | 30 µg/mL (≈ 89.4 µM) | 15% | 21% | 100 µg/mL (≈ 298 µM) | 100 µg/mL (≈ 298 µM) | 66% | 62 µg/mL (≈ 185 µM) | 62 µg/mL (≈ 185 µM) | 50 µg/mL (≈ 149 µM) | 50 µg/mL (≈ 149 µM) | Cell viability (Vero [8]): 72%; Cell viability (Vero [9]): 100%; Cell viability (Vero [10]): 100% |
| COc1ccc(C2SCC(=O)N2CCN2CCCCC2)cc1 (stereo not drawn) | 100 µg/mL (≈ 312 µM) | 100 µg/mL (≈ 312 µM) | > 400 µg/mL | > 400 µg/mL | 100 µg/mL (≈ 312 µM) | 100 µg/mL (≈ 312 µM) | 11% | 89% | 100% | 33.5 µg/mL (≈ 105 µM) | 33.5 µg/mL (≈ 105 µM) | 11% | 33% | 50 µg/mL (≈ 156 µM) | 50 µg/mL (≈ 156 µM) | 73% | 75 µg/mL (≈ 234 µM) | 75 µg/mL (≈ 234 µM) | > 400 µg/mL | > 400 µg/mL | Cell viability (Vero [8]): 87%; Cell viability (Vero [9]): 100%; Cell viability (Vero [10]): 100% |
| O=C1CSC(c2ccccc2[N+](=O)[O-])N1CCN1CCCCC1 (stereo not drawn) | 100 µg/mL (≈ 298 µM) | 100 µg/mL (≈ 298 µM) | 100 µg/mL (≈ 298 µM) | 100 µg/mL (≈ 298 µM) | 25 µg/mL (≈ 74.5 µM) | 25 µg/mL (≈ 74.5 µM) | 30% | 100% | 100% | 25 µg/mL (≈ 74.5 µM) | 25 µg/mL (≈ 74.5 µM) | 24% | 100% | 50 µg/mL (≈ 149 µM) | 50 µg/mL (≈ 149 µM) | 100% | 55 µg/mL (≈ 164 µM) | 55 µg/mL (≈ 164 µM) | 25 µg/mL (≈ 74.5 µM) | 25 µg/mL (≈ 74.5 µM) | Cell viability (Vero [8]): 100%; Cell viability (Vero [9]): 100%; Cell viability (Vero [10]): 100% |
| O=C1CSC(c2cccc(O)c2)N1CCN1CCCCC1 (stereo not drawn) | 100 µg/mL (≈ 326 µM) | 100 µg/mL (≈ 326 µM) | > 400 µg/mL | > 400 µg/mL | 100 µg/mL (≈ 326 µM) | 100 µg/mL (≈ 326 µM) | 11% | 100% | 100% | 33.5 µg/mL (≈ 109 µM) | 33.5 µg/mL (≈ 109 µM) | 13% | 60% | 67 µg/mL (≈ 219 µM) | 67 µg/mL (≈ 219 µM) | 100% | 81 µg/mL (≈ 264 µM) | 81 µg/mL (≈ 264 µM) | > 400 µg/mL | > 400 µg/mL | Cell viability (Vero [8]): 100%; Cell viability (Vero [9]): 100%; Cell viability (Vero [10]): 100% |
| O=C1CSC(c2ccc(O)cc2)N1CCN1CCCCC1 (stereo not drawn) | 100 µg/mL (≈ 326 µM) | 100 µg/mL (≈ 326 µM) | 50 µg/mL (≈ 163 µM) | 50 µg/mL (≈ 163 µM) | 100 µg/mL (≈ 326 µM) | 100 µg/mL (≈ 326 µM) | 10% | 94% | 100% | 25 µg/mL (≈ 81.6 µM) | 25 µg/mL (≈ 81.6 µM) | 12% | 57% | 100 µg/mL (≈ 326 µM) | 100 µg/mL (≈ 326 µM) | 76% | 100 µg/mL (≈ 326 µM) | 100 µg/mL (≈ 326 µM) | 50 µg/mL (≈ 163 µM) | 50 µg/mL (≈ 163 µM) | Cell viability (Vero [8]): 87%; Cell viability (Vero [9]): 100%; Cell viability (Vero [10]): 96% |
| COc1cccc(C2SCC(=O)N2CCN2CCCCC2)c1 (stereo not drawn) | 100 µg/mL (≈ 312 µM) | 100 µg/mL (≈ 312 µM) | > 400 µg/mL | > 400 µg/mL | 100 µg/mL (≈ 312 µM) | 100 µg/mL (≈ 312 µM) | 6% | 84% | 100% | 33.5 µg/mL (≈ 105 µM) | 33.5 µg/mL (≈ 105 µM) | 11% | 19% | 100 µg/mL (≈ 312 µM) | 100 µg/mL (≈ 312 µM) | 57% | 100 µg/mL (≈ 312 µM) | 100 µg/mL (≈ 312 µM) | > 400 µg/mL | > 400 µg/mL | Cell viability (Vero [8]): 66%; Cell viability (Vero [9]): 97%; Cell viability (Vero [10]): 90% |
| Cc1ccc(C2SCC(=O)N2CCN2CCCCC2)cc1 (stereo not drawn) | 66 µg/mL (≈ 217 µM) | 66 µg/mL (≈ 217 µM) | 50 µg/mL (≈ 164 µM) | 50 µg/mL (≈ 164 µM) | 100 µg/mL (≈ 328 µM) | 100 µg/mL (≈ 328 µM) | 12% | 100% | 100% | 37.5 µg/mL (≈ 123 µM) | 37.5 µg/mL (≈ 123 µM) | 13% | 17% | 100 µg/mL (≈ 328 µM) | 100 µg/mL (≈ 328 µM) | 51% | 62 µg/mL (≈ 204 µM) | 62 µg/mL (≈ 204 µM) | 100 µg/mL (≈ 328 µM) | 100 µg/mL (≈ 328 µM) | Cell viability (Vero [8]): 85%; Cell viability (Vero [9]): 100%; Cell viability (Vero [10]): 100% |
| O=C1CSC(c2c(Cl)cccc2Cl)N1CCN1CCCCC1 (stereo not drawn) | 200 µg/mL (≈ 557 µM) | 200 µg/mL (≈ 557 µM) | 50 µg/mL (≈ 139 µM) | 50 µg/mL (≈ 139 µM) | 200 µg/mL (≈ 557 µM) | 200 µg/mL (≈ 557 µM) | 7% | 76% | 100% | 30 µg/mL (≈ 83.5 µM) | 30 µg/mL (≈ 83.5 µM) | 10% | 11% | 100 µg/mL (≈ 278 µM) | 100 µg/mL (≈ 278 µM) | 32% | 75 µg/mL (≈ 209 µM) | 75 µg/mL (≈ 209 µM) | 50 µg/mL (≈ 139 µM) | 50 µg/mL (≈ 139 µM) | Cell viability (Vero [8]): 75%; Cell viability (Vero [9]): 100%; Cell viability (Vero [10]): 100% |
| OC(Cn1cncn1)(Cn1cncn1)c1ccc(F)cc1F [FLUCONAZOLE] | 1 µg/mL (≈ 3.27 µM) | 1 µg/mL (≈ 3.27 µM) | 1 µg/mL (≈ 3.27 µM) | 1 µg/mL (≈ 3.27 µM) | 16 µg/mL (≈ 52.2 µM) | 16 µg/mL (≈ 52.2 µM) | – | – | – | 26.5 µg/mL (≈ 86.5 µM) | 26.5 µg/mL (≈ 86.5 µM) | – | – | 1 µg/mL (≈ 3.27 µM) | 1 µg/mL (≈ 3.27 µM) | – | 1 µg/mL (≈ 3.27 µM) | 1 µg/mL (≈ 3.27 µM) | 8 µg/mL (≈ 26.1 µM) | 8 µg/mL (≈ 26.1 µM) | – |
